In data set [1] the test system is Human immunodeficiency virus 1. Nature of the data set: Antiviral activity against HIV1. The class given is functional, organism-based.
Data set [2] relates to Human immunodeficiency virus 1. Nature of the data set: Antiviral activity against HIV1 NL4-3 infected in human TZM-bl cells after 2 days by luciferase reporter gene assay. The following applies: for pEC50: Human immunodeficiency virus 1, NL4-3, TZM-bl, 48 h, read-out: EC50.
Data set [3] relates to Human immunodeficiency virus 1. Nature of the data set: Antiviral activity against HIV1 3B infected in human MT2 cells assessed as reduction in p24 antigen level after 4 days by ELISA. The class given is functional, organism-based. To be noted: Human immunodeficiency virus 1, 3B, MT2, 96 h; read-out: EC50. The gist of the method:
(§1)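 MT-2 cells (10^4/well) were infected with 100 TCID50 virus in RPMI 1640 with 10% FBS, with or without graded compound concentrations, overnight. Supernatant was then replaced with compound-free medium. On day 4 post-infection, supernatant was mixed 1:1 with 5% Triton X-100 and p24 antigen was quantified by ELISA. Percent inhibition was converted to EC50 with CalcuSyn. Tested at least in triplicate.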
Background: ELISA stands for enzyme-linked immunosorbent assay.

A short description of data set [4]: (§2) Cytotoxicity in human MT2 cells after 4 day by XTT assay. The class given is cell-based. The following applies: MT2 cells. The gist of the method:
(§3)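 MT-2 cells (5 · 10^5/mL) were mixed with an equal volume of graded compound concentrations and incubated 4 days at 37 °C. XTT solution (1 mg/mL) containing 0.02 μM phenazine methosulphate was then added. After 4 h, absorbance at 450 nm was read.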

The nature of data set [5]: Selectivity index, ratio of CC50 for human MT2 cells to EC50 for HIV1 3B. The class given is toxicity, cell-based. To be noted: mt2. The method in brief: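 SI = CC50/EC50 (p24 ELISA). XTT (1 mg/mL) containing 0.02 μM PMS was added for 4 h, then absorbance was read at 450 nm. CC50 was calculated with CalcuSyn.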
Data set [6] deals with Human immunodeficiency virus 1. Nature of the data set: Resistance index, ratio of EC50 for multidrug resistant HIV1 RTMDR to EC50 for wild type HIV1 NL4-3. It is filed as functional.
Data set [7] has as its system Human immunodeficiency virus 1. Kind of data set: Antiviral activity against multidrug resistant HIV1 RTMDR containing reverse transcriptase L74V, M41L, V106A and T215Y mutant infected in human TZM-bl cells after 2 days by luciferase reporter gene assay. To be noted: Human immunodeficiency virus 1, RTMDR, 48 h.
Data set [8] deals with Human immunodeficiency virus 1. Kind of data set: Antiviral activity against multidrug resistant HIV1 A17 containing reverse transcripatseK103N and Y181C mutation infected in human MT2 cells assessed as reduction in p24 antigen level after 4 days by ELISA. To be noted: Human immunodeficiency virus 1, A17, MT2, 96 h. It is filed as functional, organism-based. The method in brief:
as §1

A short description of data set [9]: Cytotoxicity in human TZM-bl cells after 4 day by XTT assay. It is filed as cell-based. To be noted: 96 h. In general terms: Formazan colour is commonly taken as a measure of viable cells.
Another data set relates to MT2. The description is as §2. The class given is cell-based. The following applies: mt2, 96 h. The gist of the method: as §3
A short description of data set [10]: Selectivity index, ratio of CC50 for human TZM-bl cells to EC50 for HIV1 NL4-3. It is filed as toxicity, cell-based.
In data set [11] the test system is Human immunodeficiency virus 1. Nature of the data set: Resistance index, ratio of EC50 for multidrug resistant HIV1 A17 to EC50 for wild type HIV1 3B. The class given is functional.

The pEC50 is the negative decadic logarithm of the EC50, by convention in mol/L. In general, CC50 refers to the concentration that lowers cell viability or growth by half. The low end stands for harm at low concentration, the high end for better tolerance by the cells.

pEC50: −log10 of the molar value.

In turn, `Cc1cc(C#N)cc(C)c1Oc1cc(Nc2ccc(C#N)cc2)c(N)cc1[N+](=O)[O-]` showed a pEC50 in [1] of 8.52.

Take `C=CCc1cc(C)c(Oc2ccc([N+](=O)[O-])c(Nc3ccc(C#N)cc3)n2)c(C)c1`: in data set [2] (tzm-bl), the EC50 entry is “Not Active”. In addition, the pEC50 in data set [3] was 5.87. In data set [4], this compound had a CC50 at 96 h of 39700 nM. Besides, the “Ratio CC50/EC50” value in data set [5] is recorded as 27.37.

For `Cc1cc(/C=C/C#N)cc(C)c1Oc1ccc([N+](=O)[O-])c(Nc2ccc(C#N)cc2)c1`, the pEC50 was 7.98 in data set [2], 7.77 in data set [7], less than 5.00 in data set [8] and 7.43 in data set [3]. Further, the “Ratio EC50” value in data set [6] was 1.63; in data set [11], more than 270. In addition, the results for the CC50 (in data set [9]; in the data set with MT2) were more than 48800 nM and more than 100000 nM, respectively. Moreover, the “Ratio CC50/EC50” value in data set [5] was more than 2702. The selectivity ratio in data set [10] (TZM-bl cells, read-out: Ratio CC50/EC50) was found to be 4690.

Turning to `Cc1cc(/C=C/C#N)cc(C)c1Oc1ccc(N)c(Nc2ccc(C#N)cc2)c1`, the pEC50 was 9.26 in data set [2], 8.75 in data set [7], 6.22 in [8] and more than 7.85 in [3]. Moreover, the “Ratio EC50” value in data set [6] stood at 3.25; in [11], 43. Further, the CC50 in [9] was 25000 nM; with MT2 it was 8830 nM. Also, the “Ratio CC50/EC50” value in data set [5] is reported as more than 631; in data set [10] (tzm-bl), 45455.

Values taken from ChEMBL document CHEMBL1629529, “Design, synthesis, and evaluation of diarylpyridines and diarylanilines as potent non-nucleoside HIV-1 reverse transcriptase inhibitors” (J Med Chem, 2010).
